In ChEMBL document CHEMBL1138509, “Synthesis and biological activities of topoisomerase I inhibitors, 6-arylmethylamino analogues of edotecarin” (J Med Chem, 2009):

Key:
DNA topoisomerase 1 = target: T1, DNA topoisomerase 1 (Homo sapiens, UniProt P11387); assay: Inhibition of human DNA topoisomerase 1-mediated DNA cleavage assessed as relaxation of supercoiled pBR322 plasmid DNA after 15 mins by densitometer
T1 sequence (P11387 whole entry): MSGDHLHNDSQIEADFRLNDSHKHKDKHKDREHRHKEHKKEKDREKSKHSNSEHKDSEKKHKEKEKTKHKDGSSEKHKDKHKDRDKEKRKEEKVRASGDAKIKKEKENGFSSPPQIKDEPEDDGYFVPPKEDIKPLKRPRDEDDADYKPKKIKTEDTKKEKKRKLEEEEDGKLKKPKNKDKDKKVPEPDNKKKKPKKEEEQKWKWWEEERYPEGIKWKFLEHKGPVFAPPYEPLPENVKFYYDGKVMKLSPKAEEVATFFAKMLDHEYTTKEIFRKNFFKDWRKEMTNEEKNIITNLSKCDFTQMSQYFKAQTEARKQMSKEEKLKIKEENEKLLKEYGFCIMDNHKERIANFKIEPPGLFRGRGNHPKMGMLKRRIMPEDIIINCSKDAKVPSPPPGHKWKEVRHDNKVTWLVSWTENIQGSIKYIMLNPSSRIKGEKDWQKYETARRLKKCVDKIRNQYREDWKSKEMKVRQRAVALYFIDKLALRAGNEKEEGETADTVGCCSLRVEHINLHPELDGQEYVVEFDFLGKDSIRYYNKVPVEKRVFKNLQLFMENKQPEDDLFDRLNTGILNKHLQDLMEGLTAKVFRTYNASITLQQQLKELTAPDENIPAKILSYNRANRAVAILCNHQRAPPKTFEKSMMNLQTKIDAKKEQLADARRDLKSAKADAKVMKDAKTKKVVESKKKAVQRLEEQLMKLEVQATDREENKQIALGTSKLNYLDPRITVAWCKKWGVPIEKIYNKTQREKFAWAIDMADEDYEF

DLD-1 = assay: Cytotoxicity against human DLD1 cells after 72 hrs; format: functional, cell-based; details: DLD-1, 72 h
Mus musculus [1] = assay: Toxicity in human MKN45 cells xenografted iv dosed nude mouse; format: organism-based, MKN-45; details: in vivo
Procedure, shortened: (§1)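 Toxicity was taken as LD10, the approximate dose lethal to 10% of nude mice at the treatment schedule. Mice bore subcutaneous side-flank MKN-45 or MX-1 xenografts and received iv dosing, either five times/week or twice/week for two consecutive weeks.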

MKN-45 [2] = assay: Antitumor activity in human MKN45 cells xenografted iv dosed nude mouse assessed as tumor growth inhibition administered 5 times per week for 2 weeks at tumor growth of >= 0.2 cm2; format: functional
Procedure, shortened: (§2)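 Human MKN-45 (stomach) or MX-1 (breast) cells implanted subcutaneously into a side flank of nude mice. Compound given iv five times/week. GID₇₅ is the approximate dose giving 75% growth inhibition. LD₁₀ is the approximate 10% lethal dose at that schedule. Safety margin is LD₁₀/GID₇₅.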

[3] = Safety margin, ratio of LD10 for nude mouse to GID75 for human MKN45 cells; format: toxicity, cell-based; details: mkn-45
Procedure, shortened: (§3)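 Nude mice carried MKN-45 or MX-1 tumours implanted subcutaneously in a side flank. Compounds were given iv, either five times/week or twice/week for two consecutive weeks. The twice/week arm started once tumours reached 0.2 cm³ or larger. GID75 is the approximate dose giving 75% tumour growth inhibition, and LD10 is the approximate 10% lethal dose at that schedule. Safety margin = LD10/GID75.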

[4] = target: Epidermal growth factor receptor (Homo sapiens, UniProt P00533); assay: Inhibition of EGFR
Sequence of Epidermal growth factor receptor (P00533 whole entry): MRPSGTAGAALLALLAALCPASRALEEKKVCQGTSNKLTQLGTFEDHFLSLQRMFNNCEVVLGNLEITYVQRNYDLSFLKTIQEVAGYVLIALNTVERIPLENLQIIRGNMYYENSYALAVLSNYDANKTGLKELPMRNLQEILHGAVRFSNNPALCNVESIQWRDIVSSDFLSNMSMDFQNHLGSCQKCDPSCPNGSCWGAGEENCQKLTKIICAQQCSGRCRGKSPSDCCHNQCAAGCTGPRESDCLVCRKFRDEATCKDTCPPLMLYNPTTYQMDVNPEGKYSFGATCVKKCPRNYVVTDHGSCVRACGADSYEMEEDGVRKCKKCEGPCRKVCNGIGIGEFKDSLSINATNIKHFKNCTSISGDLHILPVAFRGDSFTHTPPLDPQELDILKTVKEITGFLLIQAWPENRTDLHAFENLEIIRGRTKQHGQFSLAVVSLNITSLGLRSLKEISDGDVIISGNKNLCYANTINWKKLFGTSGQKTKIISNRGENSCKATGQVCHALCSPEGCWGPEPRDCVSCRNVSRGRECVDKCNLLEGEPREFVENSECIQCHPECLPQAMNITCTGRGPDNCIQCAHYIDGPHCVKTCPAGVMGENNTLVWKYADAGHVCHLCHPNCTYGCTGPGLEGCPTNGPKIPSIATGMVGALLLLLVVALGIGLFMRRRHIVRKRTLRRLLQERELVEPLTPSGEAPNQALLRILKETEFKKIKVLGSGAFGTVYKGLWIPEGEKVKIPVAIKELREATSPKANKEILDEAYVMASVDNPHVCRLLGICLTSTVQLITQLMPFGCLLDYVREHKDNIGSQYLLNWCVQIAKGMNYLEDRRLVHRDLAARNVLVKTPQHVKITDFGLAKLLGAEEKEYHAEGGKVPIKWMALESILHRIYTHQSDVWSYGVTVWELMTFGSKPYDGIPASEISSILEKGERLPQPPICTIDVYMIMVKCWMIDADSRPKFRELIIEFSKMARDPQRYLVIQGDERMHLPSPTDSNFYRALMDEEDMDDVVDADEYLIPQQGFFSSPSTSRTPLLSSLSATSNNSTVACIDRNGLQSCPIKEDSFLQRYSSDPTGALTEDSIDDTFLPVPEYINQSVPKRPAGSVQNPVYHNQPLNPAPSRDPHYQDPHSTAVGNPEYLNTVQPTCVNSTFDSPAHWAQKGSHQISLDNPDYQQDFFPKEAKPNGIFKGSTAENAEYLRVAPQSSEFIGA
Procedure, shortened: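 Kinase-inhibition assay against EGF receptor kinase, with Poly(Glu4Tyr1) as substrate.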

P388/S = assay: Cytotoxicity against mouse P388/S cells after 72 hrs by colorimetric tetrazolium-formazan method; format: functional, cell-based
Procedure, shortened: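 Murine leukaemia P388 cells were exposed to compound for 72 h. Viability was read by the colorimetric tetrazolium-formazan method.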

MX1 = assay: Antitumor activity in human MX1 cells xenografted iv dosed nude mouse assessed as tumor growth inhibition administered 5 times per week for 2 weeks at tumor growth of >= 0.2 cm2; format: functional; procedure, shortened: as §2
[5] = Inhibition of PKC
Procedure, shortened: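 Protein kinase C inhibition assay, with Histone II-As as substrate.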

[6] = Safety margin, ratio of LD10 for nude mouse to GID75 for human MX1 cells; format: toxicity, cell-based; procedure, shortened: as §3
Mus musculus [7] = assay: Toxicity in human MX1 cells xenografted iv dosed nude mouse; format: organism-based; details: in vivo; procedure, shortened: as §1
MKN-45 [8] = assay: Cytotoxicity against human MKN45 cells after 72 hrs; format: functional, cell-based; details: MKN-45, 72 h
Procedure, shortened: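 MKN-45 human stomach cancer cells were incubated with compound for 72 h. Cytotoxicity was measured by the colorimetric tetrazolium-formazan method and by sulforhodamine B dye staining.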

O=C1c2c(c3c4ccc(O)cc4n([C@@H]4O[C@H](CO)[C@@H](O)[C@H](O)[C@H]4O)c3c3[nH]c4cc(O)ccc4c23)C(=O)N1NC(CO)CO [EDOTECARIN]
EC50 (DNA topoisomerase 1): 51 nM | IC50 (DLD-1): 70 nM | LD10 (Mus musculus [1]): > 1600 mg/m2 | GID75 (MKN-45 [2]): 45 mg/m2 | selectivity ratio [3]: > 36 | IC50 [4]: > 200000 nM | IC50 (P388/S): 1.5 nM | GID75 (MX1): 160 mg/m2 | IC50 [5]: 18000 nM | selectivity ratio [6]: > 13 | LD10 (Mus musculus [7]): > 2000 mg/m2 | IC50 (MKN-45 [8]): 4.8 nM
